Measured values from ChEMBL document CHEMBL3872211, “4, 5-Dihydrooxazole-pyrazoline hybrids: Synthesis and their evaluation as potential antimalarial agents” (Eur J Med Chem, 2016).
Values after ≈ are worked out from the molar mass of the structure shown. Active and inactive are the calls of the source. The calls are words filed in the database; no cut-off is given here.

Key:
Plasmodium falciparum [1] = test: Antimalarial activity against chloroquine-sensitive Plasmodium falciparum 3D7 infected in human red blood cells assessed as inhibition of schizont stage parasite growth measured after 24 hrs by giemsa staining based assay; type: functional, cell-based; settings: 3D7, 24 h
Summary of the method: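 Parasitized RBCs (2-3% parasitemia, 8% hematocrit) in RPMI 1640 with human AB+ serum were exposed to serial dilutions of test samples from 1 mg/ml stock. Incubation was 24 h at 37 °C under 90% N2/5% CO2/5% O2. Giemsa-stained smears were scored for schizonts (≥3 merozoites). IC50 was taken from dose-response curves by non-linear regression.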

Rattus norvegicus = test: Acute toxicity in Wistar rat assessed as inflammatory cells infiltration in periportal area of liver at <300 mg/kg, po measured after 14 days; type: organism-based; settings: in vivo, 336 h
Plasmodium berghei [2] = test: Antimalarial activity against Plasmodium berghei NK65 infected in Swiss albino mouse assessed as mean survival days at 25 mg/kg, po administered 4 hrs post infection for 4 days measured up to 30 days (reference value: 7.2 days); type: functional
Plasmodium berghei [3] = test: Antimalarial activity against Plasmodium berghei NK65 infected in Swiss albino mouse assessed as mean survival days at 50 mg/kg, po administered 4 hrs post infection for 4 days measured up to 30 days (Rvb= 7.2 days); type: functional
Plasmodium berghei [4] = test: Antimalarial activity against Plasmodium berghei NK65 infected in Swiss albino mouse assessed as reduction in parasitemia at 50 mg/kg, po administered 4 hrs post infection for 4 days measured on day 4 post infection by giemsa staining based microscopic method; type: functional; design: scale not given: the % may be the effect or the level left
Summary of the method: (§1)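 Peters 4-day suppressive test: female Swiss albino mice (20-25 g), groups of five, infected ip with about 10-15% P. berghei NK65-parasitized erythrocytes from a donor mouse. Oral dosing began 4 h later and was given on days 0-3. Vehicle-only group served as negative control. On day 4, tail-vein smears were methanol-fixed, Giemsa-stained and read at 1000×. % suppression was calculated against the negative control.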

Heme [5] = test: Binding affinity to monomeric heme (unknown origin) assessed as association constant at pH 5.6 by UV-titration method
Summary of the method: (§2)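 Hemin stock was 1.2 mM in DMSO. It was diluted into aqueous DMSO (40%) buffered with HEPES pH 7.4 (0.02 M), or with MES for the pH 5.6 run. The titrant (2 mM stock in DMSO) was added stepwise at 0-100 µM final, and the Soret band was read at 402 nm. Association constant (log K) was derived by titration.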

[6] = Selectivity index, ratio of IC50 for cytotoxicity against African green monkey vero cells to IC50 for antimalarial activity against chloroquine-sensitive Plasmodium falciparum 3D7 infected in human red blood cells; type: toxicity, cell-based; settings: read-out: Ratio IC50
Summary of the method: (§3)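 SI = CC50/IC50. CC50 from Vero cells exposed 72 h to compound dilutions, MTT read-out (modified Mosmann method). Antimalarial IC50 from 24 h, 37 °C P. falciparum (3D7 or RKL9) RBC culture, Giemsa schizont counts, non-linear regression.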

Heme [7] = test: Binding affinity to monomeric heme assessed as 1:1 stoichiometry for heme-compound complex up to 100 uM at pH 5.6 by Job's plot analysis
Summary of the method: (§4)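 Monomeric hemin was prepared in 40% DMSO with 0.02 M HEPES (pH 7.4) or 0.02 M MES (pH 5.6). Absorbance was monitored at 402 nm. Complex stoichiometry was determined by a molar-fraction Job's plot.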

[8] = Selectivity index, ratio of IC50 for cytotoxicity against African green monkey vero cells to IC50 for antimalarial activity against chloroquine-resistant Plasmodium falciparum RKL9 infected in human red blood cells; type: toxicity, cell-based; settings: read-out: Ratio IC50; summary of the method: as §3
Heme [9] = test: Binding affinity to monomeric heme (unknown origin) assessed as association constant at pH 7.4 by UV-titration method; summary of the method: as §2
[10] = Resistance index, ratio of IC50 for chloroquine-resistant Plasmodium falciparum RKL9 infected in human RBC to IC50 for chloroquine-sensitive Plasmodium falciparum 3D7 infected in human red blood cells; type: functional
Summary of the method: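 Ratio of IC50 vs RKL9 to IC50 vs 3D7. Both from 24 h, 37 °C culture in RBCs (2-3% parasitemia, 8% hematocrit, RPMI 1640 plus human AB+ serum, 90% N2/5% CO2/5% O2), Giemsa smear schizont counts, non-linear regression.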

Plasmodium falciparum [11] = test: Antimalarial activity against chloroquine-resistant Plasmodium falciparum RKL9 infected in human red blood cells assessed as inhibition of schizont stage parasite growth measured after 24 hrs by giemsa staining based assay; type: functional, cell-based; settings: RKL9, 24 h
Summary of the method: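 P. falciparum RKL9 parasitized RBCs at 2-3% parasitemia, 8% hematocrit in RPMI 1640 with human AB+ serum. Exposed to serial dilutions of test samples, 24 h at 37 °C under 90% N2/5% CO2/5% O2. Giemsa-stained smears; schizonts (≥3 merozoites) counted; IC50 by non-linear regression of dose-response curves.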

mu-oxodimeric heme [12] = test: Binding affinity to mu-oxodimeric heme (unknown origin) assessed as association constant at pH 5.8 by UV-titration method
Summary of the method: (§5)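 Hemin stock was 10 mM in 0.1 M NaOH, sonicated 30 min, then diluted in 20 mM phosphate buffer pH 5.8 to give µ-oxodimeric heme. Compound from 2 mM DMSO stock was titrated in (0-100 µM) and absorbance followed at 362 nm. Log K was obtained by titration, and stoichiometry by molar-fraction Job's plot.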

mu-oxodimeric heme [13] = test: Binding affinity to mu-oxodimeric heme (unknown origin) assessed as 1:1 stoichiometry for mu-oxodimeric heme-compound complex up to 100 uM at pH 5.8 by Job's plot analysis; summary of the method: as §5
Plasmodium berghei [14] = test: Antimalarial activity against Plasmodium berghei NK65 infected in Swiss albino mouse assessed as reduction in parasitemia at 25 mg/kg, po administered 4 hrs post infection for 4 days measured on day 4 post infection by giemsa staining based microscopic method; type: functional; design: scale not given: the % may be the effect or the level left; summary of the method: as §1
Heme [15] = test: Binding affinity to monomeric heme assessed as 1:1 stoichiometry for heme-compound complex up to 100 uM at pH 7.4 by Job's plot analysis; summary of the method: as §4
Plasmodium berghei [16] = test: Antimalarial activity against Plasmodium berghei NK65 infected in Swiss albino mouse assessed as mean survival days at 5 mg/kg, po administered 4 hrs post infection for 4 days measured up to 30 days (reference value: 7.2 days); type: functional
Plasmodium berghei [17] = test: Antimalarial activity against Plasmodium berghei NK65 infected in Swiss albino mouse assessed as reduction in parasitemia at 5 mg/kg, po administered 4 hrs post infection for 4 days measured on day 4 post infection by giemsa staining based microscopic method; type: functional; design: scale not given: the % may be the effect or the level left; summary of the method: as §1

SMILES	IC50 (Plasmodium falciparum [1])	selectivity ratio [6]	selectivity ratio [8]	Ratio IC50 [10]	IC50 (Plasmodium falciparum [11])	other results
NS(=O)(=O)c1ccc(N2N=C(c3ccc(OCC4=NCCO4)cc3)CC2c2ccc3c(c2)OCCO3)cc1 (configuration not stated)	2.15 µg/mL (≈ 4.03 µM)					
COc1ccc(C2CC(c3ccc(OCC4=NCCO4)cc3)=NN2c2ccc(S(N)(=O)=O)cc2)cc1 (configuration not stated)	0.322 µg/mL (≈ 0.636 µM)	12.5	5.5	2.29	0.737 µg/mL (≈ 1.45 µM)	Activity (Rattus norvegicus): Non-Toxic; MSD (Plasmodium berghei [2]): 11.4 days; MSD (Plasmodium berghei [3]): 15.6 days; Activity (Plasmodium berghei [4]): 79.33%; log K (Heme [5]): 4.98; Activity (Heme [7]): Active; log K (Heme [9]): 5.87; log K (mu-oxodimeric heme [12]): 4.34; Activity (mu-oxodimeric heme [13]): Active; Activity (Plasmodium berghei [14]): 63.89%; Activity (Heme [15]): Active
COc1ccc(C2CC(c3ccc(OCC4=NCCO4)cc3)=NN2)cc1 (configuration not stated)	1.03 µg/mL (≈ 2.94 µM)					
Fc1ccc(C2CC(c3ccc(OCC4=NCCO4)cc3)=NN2c2ccccc2)cc1 (configuration not stated)	0.645 µg/mL (≈ 1.55 µM)					
Clc1ccc(C2CC(c3ccc(OCC4=NCCO4)cc3)=NN2c2ccccc2)cc1 (configuration not stated)	0.477 µg/mL (≈ 1.1 µM)	23.3	7.1	3.29	1.57 µg/mL (≈ 3.64 µM)	
Cc1ccc(C2CC(c3ccc(OCC4=NCCO4)cc3)=NN2c2ccccc2)cc1 (configuration not stated)	1.01 µg/mL (≈ 2.45 µM)					
COc1cccc(/C=C/C(=O)c2ccc(OCC3=NCCO3)cc2)c1	1.82 µg/mL (≈ 5.4 µM)					
O=C(/C=C/c1cccc(O)c1)c1ccc(OCC2=NCCO2)cc1	0.515 µg/mL (≈ 1.59 µM)	23.6	7.7	3.05	1.57 µg/mL (≈ 4.86 µM)	
NS(=O)(=O)c1ccc(N2N=C(c3ccc(OCC4=NCCO4)cc3)CC2c2ccc([N+](=O)[O-])cc2)cc1 (configuration not stated)	0.627 µg/mL (≈ 1.2 µM)					
c1ccc2c(C3CC(c4ccc(OCC5=NCCO5)cc4)=NN3)c[nH]c2c1 (configuration not stated)	0.657 µg/mL (≈ 1.82 µM)					
COc1ccc(C2CC(c3ccc(OCC4=NCCO4)cc3)=NN2c2ccccc2)cc1 (configuration not stated)	0.545 µg/mL (≈ 1.27 µM)	30.4	10.5	2.88	1.57 µg/mL (≈ 3.67 µM)	
O=C(/C=C/c1ccccc1)c1ccc(OCC2=NCCO2)cc1	1.77 µg/mL (≈ 5.77 µM)					
c1ccc(N2N=C(c3ccc(OCC4=NCCO4)cc3)CC2c2c[nH]c3ccccc23)cc1 (configuration not stated)	0.459 µg/mL (≈ 1.05 µM)	21.3	2.3	9.22	4.23 µg/mL (≈ 9.7 µM)	
O=C(/C=C/c1cccc(Cl)c1)c1ccc(OCC2=NCCO2)cc1	0.577 µg/mL (≈ 1.69 µM)					
O=C(/C=C/c1c[nH]c2ccccc12)c1ccc(OCC2=NCCO2)cc1	0.936 µg/mL (≈ 2.7 µM)					
CCN(CC)CCCC(C)Nc1ccnc2cc(Cl)ccc12 (configuration not stated) [CHLOROQUINE]						MSD (Plasmodium berghei [16]): 30 days; Activity (Plasmodium berghei [17]): 97.1%

SMILES	IC50 (Plasmodium falciparum [1])	selectivity ratio [6]	selectivity ratio [8]	Ratio IC50 [10]	IC50 (Plasmodium falciparum [11])	other results
NS(=O)(=O)c1ccc(N2N=C(c3ccc(OCC4=NCCO4)cc3)CC2c2ccc(F)cc2)cc1 (configuration not stated)	0.419 µg/mL (≈ 0.847 µM)	19.8	4.6	4.23	1.77 µg/mL (≈ 3.59 µM)	
O=C(/C=C/c1ccc(F)cc1)c1ccc(OCC2=NCCO2)cc1	0.813 µg/mL (≈ 2.5 µM)					
O=C(/C=C/c1ccc2c(c1)OCCO2)c1ccc(OCC2=NCCO2)cc1	4.23 µg/mL (≈ 11.6 µM)					
COc1cccc(C2CC(c3ccc(OCC4=NCCO4)cc3)=NN2c2ccc(S(N)(=O)=O)cc2)c1 (configuration not stated)	0.413 µg/mL (≈ 0.815 µM)	18.4	8.1	2.27	0.936 µg/mL (≈ 1.85 µM)	
O=C(/C=C/c1ccc([N+](=O)[O-])cc1)c1ccc(OCC2=NCCO2)cc1	0.723 µg/mL (≈ 2.05 µM)					
CC(=O)c1ccc(OCC2=NCCO2)cc1	0.737 µg/mL (≈ 3.36 µM)					
O=C(/C=C/c1ccc(Cl)cc1)c1ccc(OCC2=NCCO2)cc1	0.557 µg/mL (≈ 1.63 µM)	25.5	7.8	3.27	1.82 µg/mL (≈ 5.33 µM)	
NS(=O)(=O)c1ccc(N2N=C(c3ccc(OCC4=NCCO4)cc3)CC2c2ccc(Cl)cc2)cc1 (configuration not stated)	0.471 µg/mL (≈ 0.922 µM)	22.2	5.7	3.87	1.82 µg/mL (≈ 3.57 µM)	
NS(=O)(=O)c1ccc(N2N=C(c3ccc(OCC4=NCCO4)cc3)CC2c2cccc(Cl)c2)cc1 (configuration not stated)	0.552 µg/mL (≈ 1.08 µM)	34.2	8.7	3.9	2.15 µg/mL (≈ 4.22 µM)	
COc1ccc(/C=C/C(=O)c2ccc(OCC3=NCCO3)cc2)cc1	1.57 µg/mL (≈ 4.66 µM)					
NS(=O)(=O)c1ccc(N2N=C(c3ccc(OCC4=NCCO4)cc3)CC2c2cccc([N+](=O)[O-])c2)cc1 (configuration not stated)	1.02 µg/mL (≈ 1.96 µM)					
O=C(/C=C/c1cccc([N+](=O)[O-])c1)c1ccc(OCC2=NCCO2)cc1	1.57 µg/mL (≈ 4.46 µM)					
Cc1ccc(/C=C/C(=O)c2ccc(OCC3=NCCO3)cc2)cc1	2.68 µg/mL (≈ 8.34 µM)					
CC(=O)N1N=C(c2ccc(OCC3=NCCO3)cc2)CC1c1ccc(Cl)cc1 (configuration not stated)	0.513 µg/mL (≈ 1.29 µM)	29.5	9.6	3.06	1.57 µg/mL (≈ 3.95 µM)	
O=C(/C=C/c1ccc(O)cc1)c1ccc(OCC2=NCCO2)cc1	2.44 µg/mL (≈ 7.54 µM)					
